# Data reported in article PMC6349029 (Bioorganic & medicinal chemistry letters, 2018).
# Columns and labels:
# [1] = test system: TRPC4; conditions: cited from earlier work
# [2] = test system: animal models of kidney disease; conditions: previously shown; cited from earlier work
# [3] = test system: TRPC6; conditions: cited from earlier work
# [4] = target: T1, TRPC5 channel (Homo sapiens, UniProt Q9UL62); assay: TRPC5 % inhibition at single concentration, Syncropatch; assay type: cell-based; conditions: read-out: % inhibition at 3 μM, Table 3
# T1 sequence (Q9UL62 1-973): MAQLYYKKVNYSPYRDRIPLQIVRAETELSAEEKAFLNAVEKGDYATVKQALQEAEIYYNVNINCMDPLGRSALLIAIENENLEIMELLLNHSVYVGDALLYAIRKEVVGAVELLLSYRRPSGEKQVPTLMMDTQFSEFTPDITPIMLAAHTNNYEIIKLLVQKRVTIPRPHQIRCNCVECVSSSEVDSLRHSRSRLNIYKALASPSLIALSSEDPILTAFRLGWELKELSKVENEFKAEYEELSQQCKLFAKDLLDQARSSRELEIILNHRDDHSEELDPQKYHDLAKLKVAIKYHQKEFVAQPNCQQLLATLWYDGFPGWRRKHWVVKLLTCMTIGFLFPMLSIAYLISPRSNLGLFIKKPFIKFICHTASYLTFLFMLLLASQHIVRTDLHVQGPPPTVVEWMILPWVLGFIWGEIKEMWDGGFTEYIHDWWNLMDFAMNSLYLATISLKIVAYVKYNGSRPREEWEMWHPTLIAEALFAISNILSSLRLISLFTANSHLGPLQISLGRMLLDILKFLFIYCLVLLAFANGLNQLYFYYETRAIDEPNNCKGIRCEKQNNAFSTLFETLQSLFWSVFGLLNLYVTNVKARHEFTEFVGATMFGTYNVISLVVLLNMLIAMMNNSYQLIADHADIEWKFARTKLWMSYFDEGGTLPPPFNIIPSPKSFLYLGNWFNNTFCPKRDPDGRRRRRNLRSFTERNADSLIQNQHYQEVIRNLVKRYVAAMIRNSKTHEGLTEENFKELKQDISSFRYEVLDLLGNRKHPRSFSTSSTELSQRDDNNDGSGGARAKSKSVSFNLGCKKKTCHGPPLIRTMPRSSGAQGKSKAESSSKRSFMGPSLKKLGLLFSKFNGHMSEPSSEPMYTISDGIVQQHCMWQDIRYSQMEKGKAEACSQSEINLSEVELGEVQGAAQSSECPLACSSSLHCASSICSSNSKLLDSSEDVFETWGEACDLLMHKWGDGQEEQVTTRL
# How it was run: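 Automated patch-clamp (Syncropatch) first-pass screen of TRPC5 channel block. Each test compound was run at one concentration (3 μM) in a single well. Values were normalised so that the furfuryl-amine reference analogue's inhibition at 3 μM equals 100%. A reference inhibitor and DMSO served as controls on every plate. Recordings came from at least one session over two assay plates.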
# [5] = test system: kidney filter; conditions: in vivo animal model; cited from earlier work
Compound,selectivity for TRPC5 over TRPC4 [1],activity in animal models of kidney disease [2],selectivity for TRPC5 over TRPC6 [3],inhibition at 3 µM [4],protection of the kidney filter [5]
c1ccc(Cn2c(NCc3ccco3)nc3ccccc32)cc1 [Compound 2],selective,active,selective,100%,–
Fc1ccc(Cn2c(NCc3ccco3)nc3ccccc32)cc1 [Compound 6o],–,–,–,167%,–
Cc1cc(N2CCCCC2)nc2ccccc12 [ML204],–,–,–,–,protect the kidney filter
